Screening results: PubChem BioAssay, Sanford-Burnham Center for Chemical Genomics
UBC13 polyUb: human UBC13 polyubiquitination inhibition | P61088 | UBC13 polyubiquitin chain formation, TR-FRET | inhibition, % at 20 µM | actives 0.47% (n = 330,000) | AID 485273; in the data active = inhibition above about 45%, passing the limit was not always enough
SENP6 inh: blocks the human protease SENP6. Q9GZR1. Recombinant SENP6 catalytic domain, aminoluciferin luminescence. inhibition, % at 10 µM. actives 1.8% (n = 330,000). AID 2599;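 active = inhibition above about 50% at the single tested dose, limit read from the data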;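 note: plate controls were DMSO wells with enzyme for no effect and DMSO wells lacking enzyme for full effect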
SENP8 block-1: inhibitors of human SENP8 protease. inhibition, % at 20 µM. recombinant SENP8, Nedd8 substrate fluorescence. Q96LD8. AID 602440. actives 0.64% (n = 360,000); in the data active = inhibition mostly above about 40%, no sharp cut-off; inactive = mostly below about 27%
SENP7 inh: inhibitors of human SENP7 protease; AID 434973; inhibition, % at 5 µM; Q9BQF6; recombinant SENP7, Z-RLRGG-aminoluciferin luminescence, 40 min; actives 1.5% (n = 330,000);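 active = inhibition above about 50% at the single test dose, limit read from the data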;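 note: plate controls were DMSO with enzyme for no effect and no enzyme buffer wells for full effect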
SENP8 block-2: SENP8 protease inhibition; purified SENP8, Z-RLRGG-aminoluciferin cleavage, luminescence; inhibition, % at 10 µM; actives 1.2% (n = 330,000); AID 2540; in the data active = inhibition above about 50%
Apaf1 inhib: blocks human Apaf-1 apoptosome activity; O14727; reconstituted apoptosome caspase-3 activity, DEVD-Rh110 fluorescence; inhibition, % at 20 µM; actives 0.71% (n = 330,000); AID 489030; active = inhibition of at least 40% at 20 µM;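 note: plate controls were DMSO wells for no effect and DEVD-CHO caspase inhibitor wells for full effect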
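Material: cell-free apoptosome with Apaf-1, procaspase-3 and caspase-9; Buffer or medium: Hepes pH 7.5 with detergent and BSA; Reagent: cytochrome c trigger plus (Z-DEVD)2-Rh110 caspase-3 substrate; Times: compound with Apaf-1, dATP, procaspase-3 30 min, then 50 min reaction, room temperature; Technique: Rh110 fluorescence intensity.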
SENP8 confirm: human SENP8 inhibition, confirmed | actives 40% (n = 6,200) | shares compounds with SENP7 inh | Recombinant SENP8, Z-RLRGG-aminoluciferin luminescence, 60 min | inhibition, % at 12.5 µM | AID 488912;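 active = mean inhibition across replicates above about 50%, limit read from the data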
SENP6 conf: confirmation of human SENP6 protease inhibitors. shares compounds with SENP7 inh. recombinant SENP6, Z-RLRGG-aminoluciferin luminescence. inhibition, % at 12.5 µM. actives 58% (n = 6,200). AID 488915
SENP7 conf: human SENP7 inhibition, confirmed; shares compounds with SENP7 inh; recombinant SENP7, Z-RLRGG-aminoluciferin luminescence, 40 min; inhibition, % at 12.5 µM; actives 69% (n = 6,200)
Casp3 SENP sel: inhibits human caspase-3 in SENP selectivity test; shares compounds with SENP7 inh; purified caspase-3, Z-DEVD-aminoluciferin luminescence, 60 min; inhibition, % at 12.5 µM; actives 60% (n = 6,200); AID 488918;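 active = mean inhibition above about 50%, limit read from the data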;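 note: plate controls were enzyme with DMSO for no effect and wells without caspase-3 for full effect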
SENP luc ctr: luminescence interference (SENP counter-screen). shares compounds with SENP7 inh. Pre-incubated SENP8/Z-RLRGG-aminoluciferin, luciferase luminescence interference. inhibition, % at 12.5 µM. actives 39% (n = 6,200);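 active = mean inhibition above about 50% when retested at one dose, limit read from the data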;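 note: plate controls were DMSO wells with completed reaction for no effect and substrate without enzyme for full effect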
* = called active by the depositor; i = inactive; · = not tested or not shown; ! = a repeat was not active. A selection: hits, their analogues and other compounds. The true share with any hit is near 3%.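 Rule for the calls, unless noted: active = mean inhibition above about 50% in the one-dose retest (limit read from the data); inactive = the rest.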

SMILES	UBC13 polyUb	SENP6 inh	SENP8 block-1	SENP7 inh	SENP8 block-2	Apaf1 inhib	SENP8 confirm	SENP6 conf	SENP7 conf	Casp3 SENP sel	SENP luc ctr
CC(C)NC(=O)C1(C)CN(S(C)(=O)=O)CC(=O)N1C1CCCCCC1 (stereo not given)	·	·	2.2	·	·	·	·	·	·	·	·
COc1ccc(CNC[C@H]2O[C@@H](n3ccc(=O)[nH]c3=O)[C@H](O)[C@@H]2O)cc1	·	·	20.0	·	·	·	·	·	·	·	·
O=C(CCS(=O)(=O)Cc1ccccc1)N1CCc2ccccc2C1	-0.2	-3.4	7.8	4.6	-2.1	-0.1	·	·	·	·	·
COc1ccccc1N1CCN(C2C(=O)Nc3ccccc3-n3nnnc32)CC1 (stereo not given)	·	·	18.3	·	·	·	·	·	·	·	·
COc1ccc(NC(=O)C2CCCN2S(=O)(=O)c2ccc3c(c2)C(C)(C)C(=O)N3C)cc1 (stereo not given)	·	·	12.1	·	·	·	·	·	·	·	·
CC(=O)Nc1cc(-c2ccc(S(C)(=O)=O)cc2)cn2c(-c3ccc(F)c(Cl)c3)cnc12	·	·	-343.9	·	·	·	·	·	·	·	·
CCOC(=O)[C@]12CCCC=C1N(Cc1cccc3ccccc13)C(=O)[C@H](CC(=O)NCc1cccs1)C2	·	·	9.6	·	·	·	·	·	·	·	·
Cc1cc(Cl)ccc1OCC(=O)N/N=C1\CCCc2ccccc21	-6.7	1.1	15.9	5.1	7.4	19.9	·	·	·	·	·
Cc1ccc(/C=N/Nc2cccc3cccnc23)c(O)c1	0.8	78.3*	-54.2	91.6*	69.9*	1.3	85.5*	92.7*	77.8*	77.0*	57.7*
FC(F)(F)c1ccccc1NC(=S)Nc1cccc2cnccc12	·	·	-119.3	·	·	·	·	·	·	·	·
O=C(Nc1ccc2oc(-c3ccccc3)nc2c1)c1cccnc1	-8.1	-13.3	-5.5	-2.0	-2.6	2.2	·	·	·	·	·
CC(=O)Nc1cccc(-c2ccnc3c2CC(C(=O)NCc2cccs2)O3)c1 (stereo not given)	·	·	23.3	·	·	·	·	·	·	·	·
COCCNC(=S)Nc1ccc2nsnc2c1	-12.0	-11.3	-69.6	2.3	-9.1	-4.6	·	·	·	·	·
CCOC(=O)N1CCC(Nc2c(N3CCN(c4cc(Cl)ccc4C)CC3)c(=O)c2=O)CC1	-0.8	-4.3	10.8	7.0	-8.6	23.0	·	·	·	·	·
Cc1ccc(-c2cc3nc(C)cc(NCc4ccco4)n3n2)cc1	9.6	80.6*	-329.2	92.1*	74.3*	21.9	46.1	37.5	60.9*	63.2*	37.9
CCN(CC)CCN1C(=O)Cn2c(C)c(C)c3cccc1c32	-2.9	-13.9	20.1	58.2*!	-8.4	-1.7	-4.6	2.8	0.0	-0.5	0.4
CCc1nc2c(OCCOc3ccc(F)cc3)cccn2c1N(C)C(=O)c1ccc(OC)cc1	·	·	9.3	·	·	·	·	·	·	·	·
CCCOc1ccc(CSc2nc3ccccc3[nH]2)cc1	16.0	90.9*	15.5	95.3*	87.6*	-6.4	92.4*	97.4*	102.3*	87.5*	57.6*
N=c1c2c(ncn1Cc1ccco1)Oc1c(ccc3ccccc13)C2c1ccccc1 (stereo not given)	36.8	-20.1	-40.8	-7.2	-12.9	20.1	·	·	·	·	·
Cc1cccc(C)c1NC(=O)C(C1CC1)n1c(=O)c(-c2cc3ccccc3[nH]2)nc2ccccc21 (stereo not given)	·	·	-396.0	·	·	·	·	·	·	·	·
O=C(Nc1ccc(Cl)c(Cl)c1)Nc1ccccc1C(=O)O	-2.6	99.9*	-262.5	100.5*	97.6*	9.8	3.8	101.3*	104.2*	99.9*	100.0*
CC1CCN(C(CNS(=O)(=O)c2ccccc2)c2ccccc2)CC1 (stereo not given)	0.1	-26.9	7.7	0.5	-7.0	2.0	·	·	·	·	·
CC(C)(C)c1ccc(C(=O)Nc2ccccc2Cl)cc1	-1.3	80.4*	11.3	75.6*	70.0*	15.3	1.1	76.1*	94.2*	60.1*	61.4*
COc1ccc(OC)c(NC(=O)COc2cc(O)c3c(c2)OC(C)(C)CC3=O)c1	·	·	5.0	·	·	·	·	·	·	·	·
Clc1ccc(-c2nnc(N3CCCC3)nn2)cc1	-24.7	68.3*	12.8	-5.1	2.1	-10.2	37.5	41.4	57.9*	55.2*	10.4
SMILES	UBC13 polyUb	SENP6 inh	SENP8 block-1	SENP7 inh	SENP8 block-2	Apaf1 inhib	SENP8 confirm	SENP6 conf	SENP7 conf	Casp3 SENP sel	SENP luc ctr
c1ccc(-c2noc(C3CCC3)n2)nc1	9.7	-19.4	18.2	-4.8	-4.8	-23.4	·	·	·	·	·
S=C(c1ccc(OCc2ccccc2)cc1)N1CCCC1	-3.1	59.7*	16.2	61.2*	46.9	3.4	41.5	36.7	54.8*	26.6	26.4
CC(C)c1ccc(-c2nnn(CCC(=O)O)n2)cc1	6.5	58.9*	19.2	26.1	71.0*	-2.5	-6.3	68.5*	83.6*	21.2	22.3
Cc1ccc(-c2nc(N/N=C/c3cccnc3)c3ccccc3n2)cc1	-2.8	88.2*	-68.6	89.8*	87.3*	19.9	44.9	77.0*	76.5*	84.1*	21.3
Cc1ccc(C(=O)Nc2nc3ccccc3[nH]2)cc1	6.8	93.2*	-3.3	96.8*	93.3*	12.1	10.5	8.5	-4.0	47.9	10.2
c1csc(-c2nc(-c3ccc(-c4ccon4)s3)no2)c1	11.8	51.4*	-231.1	88.1*	43.9	-29.3	3.8	15.5	15.4	23.9	7.8
COc1cccc(NC(=O)Nc2nccc(C)n2)c1	-4.5	57.8*	0.9	54.5*	30.7	-3.4	30.4	31.9	70.7*	75.7*	34.5
CC1=NN(C(N)=S)C(=O)C1N=Nc1ccc(C)cc1C (stereo not given)	-28.1	91.7*	·	67.8*	81.0*	-10.9	41.4	58.2*	70.5*	68.4*	28.9
CCc1ccc2oc(-c3cccc(NC(=O)c4cccnc4)c3)nc2c1	3.0	61.2*	12.3	46.8	37.3	19.7	6.5	-4.0	-0.7	1.4	1.8
CS(=O)(=O)c1ccc2nc(NC(=O)c3cc4ccccc4o3)sc2c1	2.0	82.9*	i	54.1*	52.5*	8.5	16.6	14.1	40.7	33.5	6.4
C#CCOCCOCCOCCNc1nc(N2CCN(C(=O)[C@H](CCCCN)n3cc(CN)nn3)CC2)nc(N2CCN(C(=O)[C@H](CC(N)=O)n3cc(C(N)[C@H](C)CC)nn3)CC2)n1 (stereo not given in full)	37.1	-15.2	18.1	-3.8	0.2	8.9	·	·	·	·	·
O=c1c2sc(-c3ccccc3)cc2nc2n1CCCCC2	-5.3	53.6*	22.3	43.1	36.9	-1.9	38.5	37.2	73.5*	47.0	54.0*
O=C(CCN1C(=O)S/C(=C\c2ccc(F)cc2)C1=O)Nc1ccc(C(=O)O)c(O)c1	-12.6	82.4*	-7.0	60.4*	74.8*	9.6	85.2*	80.3*	81.3*	43.7	79.0*
COc1ccc(C(=O)c2c(C(F)(F)F)oc3c2C(=O)c2ccccc2C3=O)cc1OC	-29.6	58.4*	63.4*	45.2	60.4*	84.6*	9.5	78.8*	31.7	77.5*	1.1
